# From publication PMC8419008 (Structure (London, England : 1993), 2021)
# Residue numbers refer to the chain shown, from its start. “Also recorded” adds a separate entry of the source.
# Experiments:
# PHA7 (PLEKHA7 PH domain) = molecular target: T1, PHA7 (PLEKHA7 PH domain) (Homo sapiens, UniProt Q6IQ23); assay: Liposome co-sedimentation assay; format: binding; settings: pure diC16-PC liposomes or liposomes containing 10% molar diC16-PIP; SDS-PAGE
# T1 sequence (Q6IQ23 164-285): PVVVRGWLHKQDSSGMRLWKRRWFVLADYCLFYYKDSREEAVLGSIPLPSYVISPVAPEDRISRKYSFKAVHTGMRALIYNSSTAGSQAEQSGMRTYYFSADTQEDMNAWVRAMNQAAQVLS
# Procedure, shortened: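 Small unilamellar vesicles made by bath sonication until translucent, from 100% diC16-PC or 9/1 diC16-PC/diC16-PI(4,5)P2 at 3 mg/mL. 200 uL vesicles mixed with 20 uM PH domain solution, 2 h at room temperature. Airfuge spin at 91,000 rpm for 20 h; supernatant and pellet analysed by SDS-PAGE.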
# [1] = molecular target: T2, PHA7 (PLEKHA7 PH domain, wild-type) (Homo sapiens, UniProt Q6IQ23); assay: 1H/15N HSQC NMR chemical shift perturbation of 15N-labeled PHA7; format: binding; settings: 15°C; for NMR spectral change of PHA7 on incubation with nanodiscs: 1.5 molar equivalents of nanodiscs, 100% diC16-PC or 10% molar diC16-PIP; for NMR spectral perturbation / binding of PHA7: soluble or short-chain ligand, 1.5 molar equivalents
# T2 sequence (Q6IQ23 164-285): T1 sequence (Q6IQ23 164-285)
# Procedure, shortened: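 Human PLEKHA7 PH domain expressed as a GST fusion in E. coli BL21 in M9 with (15NH4)2SO4, then cleaved with HRV 3C, purified by cation exchange and gel filtration. Added directly to preformed MSP1D1Δh5 nanodiscs (100% diC16-PC, or 9/1 diC16-PC with diC16-PI(3,4,5)P3, -PI(4,5)P2 or -PI(3,4)P2). Read-out: 1H/15N chemical shift perturbations.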
# [2] = molecular target: T3, PLEKHA7 PH domain (PHA7, wild-type) (Homo sapiens, UniProt Q6IQ23); assay: ITC titration of wild-type PHA7 with soluble IP headgroups or PIP nanodiscs; settings: read-out: ITC Kd, PHA7; soluble IP headgroups; 23°C; single-site binding model; average of triplicate
# T3 sequence (Q6IQ23 164-285): T1 sequence (Q6IQ23 164-285)
# [3] = molecular target: T4, PHA7-D175K (PLEKHA7 PH domain mutant) (Homo sapiens, UniProt Q6IQ23, D175K); assay: ITC titration of mutant PHA7-D175K with soluble IP headgroups or PIP nanodiscs; format: binding; settings: soluble IP headgroups; for Kd: read-out: ITC Kd, PHA7-D175K, 23°C, single-site binding model, average of triplicate; for greater affinity of PHA7-D175K compared to wild-type: ITC
# T4 sequence (Q6IQ23 164-285 D175K): T1 sequence (Q6IQ23 164-285) with D12K
# Procedure, shortened: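 ITC run at 23°C in 15 mM Tris pH 7.6, 70 mM NaCl, 0.5 mM TCEP. Cell held 50 μM protein; syringe held 0.5 mM soluble IP headgroup. Protein concentration was set by A280. Integrated heats were fitted to a single-site binding model to obtain dissociation constants.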
Molecule,co-sedimentation of PHA7 with liposomes (PHA7 (PLEKHA7 PH domain)),NMR spectral change of PHA7 on incubation with nanodiscs [1],Kd [2] [µM],Kd [3] [µM],greater affinity of PHA7-D175K compared to wild-type [3],NMR spectral perturbation / binding of PHA7 [1]
"CCCCCCCCCCCCCCCC(=O)OC[C@H](COP(=O)([O-])OCC[N+](C)(C)C)OC(=O)CCCCCCCCCCCCCCC [diC16-PC, dipalmitoyl-phosphatidyl-choline]",does not sediment,no detectable NMR spectral changes,,,,
"O=P(O)(O)OC1[C@H](O)[C@H](OP(=O)(O)O)C(OP(=O)(O)O)[C@H](OP(=O)(O)O)[C@H]1O (stereo partly drawn) [IP(3,4,5)P3, inositol (1,3,4,5) tetraphosphate]",,,30.1 ± 2.3,3.5 ± 0.5,nine-fold,weak binding interaction with fast exchange binding dynamics
CCCCCCCC(=O)OC[C@H](COP(=O)(O)OC1[C@H](O)[C@H](O)C(O)[C@H](O)[C@H]1O)OC(=O)CCCCCCC (stereo partly drawn) [diC8-PI],,,,,,no perturbations; also recorded: does not bind
"O=P(O)(O)O[C@@H]1[C@H](O)[C@H](O)[C@@H](OP(=O)(O)O)[C@H](OP(=O)(O)O)[C@H]1O [IP(4,5)P2, inositol (1,4,5) triphosphate]",,,30.5 ± 0.6,10.7 ± 0.2,three-fold,
"phosphatidyl inositol (3,4,5) triphosphate [PI(3,4,5)P3]",abundant co-sedimentation,effectively obliterated,,,,
